Experimental data published in ChEMBL document CHEMBL1144992, “Unsymmetrical DNA cross-linking agents: combination of the CBI and PBD pharmacophores” (J Med Chem, 2003).

How the values were obtained:
CHO-AA8 = test: In vitro cellular toxicity against chinese hamster AA8 cell line after 4 hr of compound exposure; format: functional, cell-based; conditions: Cricetulus griseus, CHO-AA8, 4 h
Outline: (§1)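 Cells exposed to drug for 4 h, then stained with sulforhodamine B 3 days later. IC50 interpolated as the concentration reducing cell density to 50% of same-plate controls. Values are the mean of 2-6 experiments.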

EMT6 = test: In vitro cellular toxicity against murine mammary carcinoma EMT6 cell line after 4 hr of compound exposure; format: functional, cell-based; conditions: Mus musculus, EMT6, 4 h; outline: as §1
SK-OV-3 [1] = test: In vitro cellular toxicity against human ovarian carcinoma SKOV3 cell line after 4 hr of compound exposure; format: functional, cell-based; conditions: SK-OV-3, 4 h; outline: as §1
UV4 = test: In vitro cellular toxicity against chinese hamster UV4 cell line after 4 hr of compound exposure; format: functional, cell-based; conditions: Cricetulus griseus, UV4, 4 h; outline: as §1
[2] = test system: Panel (Carcinoma cell lines); test: In vitro drug concentration required for 50% inhibition of 60 different human cancer cell lines compared to controls; format: functional
Nucleic Acid = test: Tested for its ability to cross-link linearized plasmid DNA pcDNA3 following 18 hr of exposure at 37 degree celsius; format: functional
Outline: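 EcoRI-linearized pcDNA3 plasmid (5400 bp), 3'-end labelled with α-32P-dATP by Klenow. 50 ng DNA incubated with drug (DMSO) in TE pH 7.5, 10 µL final volume, 18 h at 37 °C. Denatured with NaOH strand-separation buffer for 5-10 min, then run on 0.8% agarose gel. Double-stranded fraction quantified by phosphorimaging. At least five concentrations tested, 2-4 assays. C50 taken from a 3-parameter logistic fit capped at 100%.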

[3] = Ratio of LC50 values between the least sensitive and most sensitive human cancer cell lines; format: functional
Outline: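 NCI 60-cell-line panel covering nine tissue types. LC50 is concentration producing 50% reduction in cells. Value is ratio of LC50 for least sensitive versus most sensitive line.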

COLO 205 = test: In vitro cytotoxicity against human tumor COLO 205 cell line was measured as concentration to reduce [3H]thymidine uptake to 50% of that of the controls; format: functional, cell-based; conditions: COLO 205, 5 days
Outline: (§2)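 Cell suspensions exposed to drug continuously for 5 days. [3H]thymidine (0.25 µCi/mL, 0.1 µM) plus 5-fluoro-2'-deoxyuridine (0.1 µM) added 4 h before termination. Pronase 2 mg/mL in 4 mM Na4EDTA released adherent cells before aspiration and filtration. IC50 interpolated against same-plate controls. Mean of 2-3 experiments, some single determinations.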

HT-29 = test: In vitro cytotoxicity against human tumor HT-29 cell line was measured as concentration to reduce [3H]thymidine uptake to 50% of that of the controls; format: functional, cell-based; conditions: HT-29, 5 days; outline: as §2
Mus musculus [4] = test: In vivo maximum tolerated dose for single intraperitoneal injection in non tumor-bearing C3H/HeN mice; format: functional
Outline: (§3)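 Female non-tumour-bearing C3H/HeN mice received a single ip or iv injection in 100% DMSO at 0.001 mL/g. Doses stepped in 1.33-fold increments on a fixed scale, with 60-day observation. MTD defined as highest dose giving no deaths in a group of 6 and ≤15% mean body weight loss on day 4. Ratio is iv MTD over ip MTD.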

Mus musculus [5] = test: In vivo maximum tolerated dose for single intravenous injection in non-tumor-bearing C3H/HeN mice; format: functional; outline: as §3
Mus musculus [6] = test: Average time for WiDr tumor xenograft to reach a diameter of 17 mm following single intravenous injection at day 0 where tumor diameter was 8 mm in mice; format: functional
Outline: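 Subcutaneous flank implant of WiDr cells (10^7 cells/mouse) in female CD-1 nude mice. Randomised at mean tumour diameter 8 mm (5-11 mice/group). Single iv dose at predetermined MTD, formulated in 100% DMSO at 0.001 mL/g, on day 0. Calipers used until mean diameter reached 17 mm, then culled. Values are average days to end point; ANOVA with Dunnett's test.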

SiHa = test: In vitro cytotoxicity against human tumor SiHa cell line was measured as concentration to reduce [3H]thymidine uptake to 50% of that of the controls; format: functional, cell-based; outline: as §2
SK-OV-3 [7] = test: In vitro cytotoxicity against human tumor SKOV3 cell line was measured as concentration to reduce [3H]thymidine uptake to 50% of that of the controls; format: functional, cell-based; conditions: SK-OV-3, 5 days; outline: as §2
WiDr = test: In vitro cytotoxicity against human tumor WiDr cell line was measured as concentration to reduce [3H]thymidine uptake to 50% of that of the controls; format: functional, cell-based; outline: as §2
[8] = Ratio of maximum tolerated dose of intravenous to intraperitoneal injection in mice; format: functional; outline: as §3

Row | SMILES | IC50 (CHO-AA8) | IC50 (EMT6) | IC50 (SK-OV-3 [1]) | IC50 (UV4) | GI50 [2] | C50 (Nucleic Acid) | Ratio [3] | IC50 (COLO 205) | IC50 (HT-29) | MTD (Mus musculus [4]) | MTD (Mus musculus [5]) | Time (Mus musculus [6]) | IC50 (SiHa) | IC50 (SK-OV-3 [7]) | IC50 (WiDr) | MTD ratio [8]
1 | CC(=O)N1C[C@H](CCl)c2c1cc(O)c1ccccc21 | 14000 nM | 12000 nM | 14000 nM | 1800 nM | – | – | – | – | – | – | – | – | – | – | – | –
2 | CC(=O)N1C[C@@H](CCl)c2c1cc(O)c1ccccc21 | 210 nM | 280 nM | 360 nM | 59 nM | – | – | – | – | – | – | – | – | – | – | – | –
3 | COc1cc2c(cc1OCCC(=O)N1C[C@H](CCl)c3c1cc(O)c1ccccc31)N=CC1CCCN1C2=O (single isomer, unassigned) | 1600 nM | 300 nM | 960 nM | 860 nM | 3200 nM | 7.9 µM | 35 | – | – | – | – | – | – | – | – | –
4 | COc1cc2c(cc1OCCCOc1cc3c(cc1OC)C(=O)N1CCC[C@H]1C=N3)N=C[C@@H]1CCCN1C2=O [DSB-120] | 340 nM | 23 nM | 140 nM | 86 nM | – | 0.029 µM | – | 7 nM | 8.7 nM | 1 µM/kg | 4.21 µM/kg | 22.8 days | 7.3 nM | 6.3 nM | 10 nM | 4.21
5 | COc1cc2c(cc1OCCCCCC(=O)N1C[C@@H](CCl)c3c1cc(O)c1ccccc31)NC(=O)[C@@H]1CCCN1C2=O | 29 nM | 3.2 nM | 6.2 nM | 13 nM | – | – | – | – | – | – | – | – | – | – | – | –
6 | COc1cc2cc(C(=O)N3C[C@@H](CCl)c4c3cc(O)c3ccccc43)[nH]c2c(OC)c1OC | 0.21 nM | 0.13 nM | 0.29 nM | 0.09 nM | – | – | – | – | – | – | – | – | – | – | – | –
7 | COc1cc2c(cc1OCCCCCC(=O)N1C[C@H](CCl)c3c1cc(O)c1ccccc31)N=CC1CCCN1C2=O (single isomer, unassigned) | 4.2 nM | 0.56 nM | 3 nM | 1.5 nM | 18 nM | 0.13 µM | 2400 | 0.18 nM | 0.25 nM | 0.75 µM/kg | 13.3 µM/kg | 24.4 days | 0.2 nM | 0.2 nM | 0.28 nM | 17.7
8 | COc1cc2c(cc1OCCCC(=O)N1C[C@H](CCl)c3c1cc(O)c1ccccc31)N=CC1CCCN1C2=O (single isomer, unassigned) | 4 nM | 0.3 nM | 1.9 nM | 0.83 nM | 13 nM | 0.025 µM | 3200 | – | – | – | – | – | – | – | – | –
9 | COc1cc2c(cc1OCCCCCC(=O)N1C[C@@H](CCl)c3c1cc(O)c1ccccc31)N=C[C@@H]1CCCN1C2=O | 0.054 nM | 0.0078 nM | 0.032 nM | 0.023 nM | < 10 nM | 0.022 µM | >10000 | 0.0035 nM | 0.0027 nM | 0.0178 µM/kg | 0.178 µM/kg | 40.8 days | 0.0028 nM | 0.0033 nM | 0.0039 nM | 10
10 | COc1cc2c(cc1OCCCCC(=O)N1C[C@H](CCl)c3c1cc(O)c1ccccc31)N=CC1CCCN1C2=O (single isomer, unassigned) | 40 nM | 12 nM | 35 nM | 14 nM | 130 nM | 1.05 µM | 190 | – | – | – | – | – | – | – | – | –
11 | COc1cc2c(cc1OCCCCC(=O)N1C[C@@H](CCl)c3c1cc(O)c1ccccc31)N=C[C@@H]1CCCN1C2=O | 11 nM | 3.1 nM | 11 nM | 5.9 nM | 79 nM | 0.56 µM | 160 | – | – | – | – | – | – | – | – | –
12 | COc1cc2c(cc1O)N=C[C@@H]1CCCN1C2=O | 2000 nM | 1100 nM | 1900 nM | 1500 nM | – | – | – | – | – | – | – | – | – | – | – | –
13 | COc1cc2c(cc1OCC(=O)N1C[C@H](CCl)c3c1cc(O)c1ccccc31)N=CC1CCCN1C2=O (single isomer, unassigned) | 48 nM | 5 nM | 16 nM | 6.1 nM | 91 nM | 1.21 µM | 200 | – | – | – | – | – | – | – | – | –
14 | COc1cc2c(cc1OCCCCCC(=O)N1CC(C)c3c1cc(O)c1ccccc31)N=C[C@@H]1CCCN1C2=O (stereo partly drawn) | 4500 nM | 840 nM | 2100 nM | 2500 nM | – | – | – | – | – | – | – | – | – | – | – | –
15 | COc1cc2c(cc1OCCCC(=O)N1C[C@@H](CCl)c3c1cc(O)c1ccccc31)N=C[C@@H]1CCCN1C2=O | 0.13 nM | 0.03 nM | 0.14 nM | 0.074 nM | < 10 nM | 0.017 µM | >10000 | 0.037 nM | 0.021 nM | 0.00316 µM/kg | 0.316 µM/kg | 26 days | 0.012 nM | 0.021 nM | 0.014 nM | 100
16 | COc1cc2c(cc1OCCC(=O)N1C[C@@H](CCl)c3c1cc(O)c1ccccc31)N=C[C@@H]1CCCN1C2=O | 240 nM | 51 nM | 200 nM | 160 nM | 500 nM | 5 µM | 50 | – | – | – | – | – | – | – | – | –
